Each structure is given as a SMILES string.

We go through four compounds from ChEMBL document CHEMBL4130545, “Lupane-Type Triterpenes of Phoradendron vernicosum” (J Nat Prod, 2017).

Data set [1] relates to HeLa. As to the kind of experiment: Cytotoxic activity in human HeLa cells by sulforhodamine B assay. It is filed as functional. The procedure, abridged: (§1)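 Cell lines grown in D-MEM with 10% (v/v) FBS, 100 U/mL penicillin G and 100 μg/mL streptomycin at 37 °C, 5% CO2, 95% humidity. Cytotoxicity was measured by the Skehan method. CC50 was taken as the concentration that reduces cell growth by 50%. Docetaxel served as positive control, and each test was run in triplicate.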
(The SRB assay estimates cell density from bound dye.)

Data set [2] has as its system SiHa. The experiment in a line: Cytotoxic activity in human SiHa cells by sulforhodamine B assay. It is filed as functional. The procedure, abridged:
as §1

The subject of data set [3] is MCF7. As to the kind of experiment: Cytotoxic activity in human MCF7 cells by sulforhodamine B assay. It is filed as functional. The procedure, abridged: as §1
Data set [4] concerns MDA-MB-231. The experiment in a line: Cytotoxic activity in human MDA-MB-231 cells by sulforhodamine B assay. It is filed as functional. A digest of the protocol: as §1
The test system of data set [5] is DU-145. As to the kind of experiment: Cytotoxic activity in human DU145 cells by sulforhodamine B assay. The data set is classed as functional. A digest of the protocol: as §1
Data set [6] deals with KB. As to the kind of experiment: Cytotoxic activity in human KB cells by sulforhodamine B assay. The data set is classed as functional. The procedure, abridged: as §1
In data set [7] the test system is HEp-2. As to the kind of experiment: Cytotoxic activity in human Hep2 cells by sulforhodamine B assay. The data set is classed as functional. The procedure, abridged: as §1
Data set [8] can be described thus: Cytotoxic activity in African green monkey Vero cells by sulforhodamine B assay. It is filed as cell-based. As to conditions: chlorocebus sabaeus. The procedure, abridged:
(§2)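 Cells grown in D-MEM with 10% (v/v) FBS, 100 U/mL penicillin G and 100 μg/mL streptomycin, at 37 °C under 5% CO2 and 95% humidity. Cytotoxic and antiproliferative effects were measured by the sulforhodamine B method of Skehan et al. CC50 (cytotoxic) or IC50 (antiproliferative) is the concentration giving 50% growth reduction. Docetaxel was the positive control. Triplicate tests.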

Data set [9] in a line: Cytotoxic activity in HEK293 cells by sulforhodamine B assay. It is filed as cell-based. As to conditions: human. The procedure, abridged: as §2
Data set [10] relates to HeLa. As to the kind of experiment: Antiproliferative activity in human HeLa cells by sulforhodamine B assay. The data set is classed as functional, cell-based. The procedure, abridged:
as §2

Data set [11] relates to SiHa. The experiment in a line: Antiproliferative activity in human SiHa cells by sulforhodamine B assay. The data set is classed as functional, cell-based. A digest of the protocol: as §2
Data set [12] deals with MCF7. As to the kind of experiment: Antiproliferative activity in human MCF7 cells by sulforhodamine B assay. It is filed as functional, cell-based. A digest of the protocol:
as §2

The test system of data set [13] is MDA-MB-231. As to the kind of experiment: Antiproliferative activity in human MDA-MB-231 cells by sulforhodamine B assay. The data set is classed as functional, cell-based. The procedure, abridged: as §2
In data set [14] the test system is DU-145. As to the kind of experiment: Antiproliferative activity in human DU145 cells by sulforhodamine B assay. It is filed as functional, cell-based. The procedure, abridged:
as §2

Data set [15] concerns KB. The experiment in a line: Antiproliferative activity in human KB cells by sulforhodamine B assay. The data set is classed as functional, cell-based. A digest of the protocol: as §2
Data set [16] relates to HEp-2. The experiment in a line: Antiproliferative activity in human Hep2 cells by sulforhodamine B assay. The data set is classed as functional, cell-based. A digest of the protocol:
as §2

The test system of the next data set is Vero. The experiment in a line: Antiproliferative activity in African green monkey Vero cells by sulforhodamine B assay. The data set is classed as cell-based. As to conditions: Chlorocebus sabaeus. A digest of the protocol: as §2
In another data set the test system is HEK293. The experiment in a line: Antiproliferative activity in HEK293 cells by sulforhodamine B assay. It is filed as cell-based. As to conditions: Homo sapiens. A digest of the protocol:
as §2

A word on the CC50: it is the concentration at which the toxic effect on the cells reaches its halfway point. In general, IC50 refers to the concentration at which inhibition is half-maximal. With `C=C(C=O)[C@@H]1CC[C@]2(C(=O)O)CC[C@]3(C)[C@H](CC[C@@H]4[C@@]5(C)CC[C@@H](O)[C@](C)(CO)[C@@H]5CC[C@]43C)[C@@H]12`, the CC50 with HeLa [1] was 182 µM; in the data set with SiHa [2] it was 92.2 µM; in the data set with MCF7 [3], more than 500 µM; in the data set on MDA-MB-231 [4], 106 µM; with DU-145 [5], 52.6 µM; with KB [6], more than 500 µM. Also, the CC50 (in the data set on HEp-2 [7]; in data set [8]; in data set [9]) was more than 500 µM throughout. Besides, the IC50 in the data set on HeLa [10] was 106 µM; in the data set on SiHa [11], 127 µM; with MCF7 [12], more than 500 µM; in the data set with MDA-MB-231 [13], 123 µM; in the data set on DU-145 [14], 89.7 µM; in the data set on KB [15], more than 500 µM. The IC50 in the data set with HEp-2 [16], in the data set on Vero and in the data set with HEK293 was more than 500 µM in each case.

On to `C=C(C)[C@@H]1CC[C@]2(C(=O)O)CC[C@]3(C)[C@H](CC[C@@H]4[C@@]5(C)CCC(=O)C(C)(C)[C@@H]5CC[C@]43C)[C@@H]12` [BETUNOLIC ACID], for which the CC50 was more than 500 µM with HeLa [1]; 117 µM in the data set with SiHa [2]; more than 500 µM in the data set with MCF7 [3]; 60.9 µM in the data set on MDA-MB-231 [4]; 139 µM with DU-145 [5]; more than 500 µM in the data set with KB [6]. Besides, the CC50 (in the data set with HEp-2 [7]; in [8]; in data set [9]) was more than 500 µM throughout. In addition, the IC50 in the data set on HeLa [10], in the data set with SiHa [11], with MCF7 [12], with MDA-MB-231 [13], in the data set on DU-145 [14] and in the data set with KB [15] was more than 500 µM in each case. The IC50 in the data set on HEp-2 [16], in the data set on Vero and with HEK293 was more than 500 µM each time.

`C=C(C)[C@@H]1CC[C@]2(CO)CC[C@]3(C)[C@H](CC[C@@H]4[C@@]5(C)CCC(=O)C(C)(C)[C@@H]5CC[C@]43C)[C@@H]12` [BETULONE]: the CC50 with HeLa [1] is 136 µM; in the data set on SiHa [2], 197 µM; in the data set on MCF7 [3] it was more than 500 µM; in the data set with MDA-MB-231 [4], 136 µM; in the data set on DU-145 [5], 102 µM; in the data set with KB [6] it was more than 500 µM. The CC50 (in the data set with HEp-2 [7]; in [8]; in data set [9]) was more than 500 µM each time. The IC50 in the data set with HeLa [10], in the data set with SiHa [11], in the data set with MCF7 [12], with MDA-MB-231 [13], with DU-145 [14] and in the data set on KB [15] was more than 500 µM in each case. For the same compound, the IC50 in the data set with HEp-2 [16], with Vero and in the data set with HEK293 was more than 500 µM throughout.

With `C=C(C)[C@@H]1CC[C@]2(CO)CC[C@]3(C)[C@H](CC[C@@H]4[C@@]5(C)CC[C@H](O)C(C)(C)[C@@H]5CC[C@]43C)[C@@H]12` [BETULIN], the CC50 was more than 500 µM with HeLa [1]; more than 500 µM in the data set on SiHa [2]; more than 500 µM with MCF7 [3]; more than 500 µM in the data set on MDA-MB-231 [4]; 162 µM in the data set on DU-145 [5]; more than 500 µM in the data set with KB [6]. The CC50 (with HEp-2 [7]; in data set [8]; in data set [9]) was more than 500 µM in each case. Further, the IC50 in the data set on HeLa [10] was more than 500 µM; in the data set with SiHa [11] it was more than 500 µM; in the data set with MCF7 [12], more than 500 µM; with MDA-MB-231 [13], more than 500 µM; in the data set on DU-145 [14], 137 µM; in the data set on KB [15], more than 500 µM. The IC50 in the data set on HEp-2 [16], with Vero and in the data set with HEK293 was more than 500 µM throughout.
